Rad51 HR inh: human RAD51 strand exchange inhibitors, primary screen, biochemical, fluorescence | DNA repair protein RAD51 homolog 1 (Homo sapiens), Q06609 | hRad51 DNA strand exchange, fluorescence dequenching | inhibition, % at 10 µM | 0.085% of 200,000 active;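 active = inhibition above 40% at the single screening dose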;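 also: 0% = DMSO control wells and 100% = blanks with heterologous ssDNA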
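System: hRad51 filaments on single-stranded DNA; reagent: Fluorescein- and BHQ1-tagged 47-mer duplex; compound dosing: one concentration, 10 µM final; timing: filaments 15 min 37 °C, then compound 30 min; measured by: fluorescein emission 520 nm, excitation 485 nm; benchmarks: per-plate controls and blanks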
FLuc inhib CS: firefly luciferase enzyme inhibitors, primary screen, artefact control for luciferase-based inhibitor screens, biochemical, luminescence, ATPLite; 10 min; inhibition, % at 10 µM; AID 1006, 2008; Luciferin 4-monooxygenase (Photinus pyralis), P08659; 1.5% of 200,000 active;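 active = inhibition above about 50% when tested at 10 µM, limit read from the data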
Target sequence (P08659 whole entry, looked up): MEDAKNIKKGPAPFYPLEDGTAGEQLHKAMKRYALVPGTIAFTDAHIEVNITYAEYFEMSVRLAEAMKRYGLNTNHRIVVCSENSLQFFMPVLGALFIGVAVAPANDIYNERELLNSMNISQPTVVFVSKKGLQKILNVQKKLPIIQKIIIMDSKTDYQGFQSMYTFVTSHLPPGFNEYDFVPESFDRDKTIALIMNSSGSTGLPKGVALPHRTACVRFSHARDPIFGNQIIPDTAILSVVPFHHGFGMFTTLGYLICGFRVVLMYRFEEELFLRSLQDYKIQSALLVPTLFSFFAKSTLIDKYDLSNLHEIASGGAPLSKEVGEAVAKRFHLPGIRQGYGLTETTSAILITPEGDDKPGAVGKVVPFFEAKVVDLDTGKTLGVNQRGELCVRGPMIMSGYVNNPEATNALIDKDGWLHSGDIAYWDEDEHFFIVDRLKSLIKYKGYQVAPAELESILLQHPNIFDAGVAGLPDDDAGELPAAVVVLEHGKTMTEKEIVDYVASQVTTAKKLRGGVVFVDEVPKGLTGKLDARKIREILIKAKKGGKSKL
APP 5'UTR act: activators of APP 5'UTR luciferase reporter, primary screen, SH-SY5Y cells; SH-SY5Y APP 5'UTR luciferase reporter, luminescence; zero percent = DMSO vehicle wells; activation, % at 2 µM; 1% of 190,000 active; AID 1276, 2008;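 active = activation above a set limit, based on mean plus 3 SD of controls, cut at about 140% in these data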
FLuc stim CS: FLuc activators, initial screening, artefact control for FLuc-dependent activation tests, biochemical, ATPlite luminescence | ATPlite luciferase biochemical, 10 min; 0 = ATP-free wells, 1 = DMSO control | activation factor at 10 µM | 200,000 tested, under 10 active;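 active = luciferase activation factor, scaled between plate controls, of at least 2 with compound at 10 µM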
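Material: luciferase plus luciferin reagent, cell-free. Medium: PBS buffer for ATP. Also added: ATP substrate, dispensed from a 10.24 µM working solution in PBS. Doses: test compounds dosed from 2 mM stocks in 100% DMSO. Incubation: 10 min post-reagent at room temperature. Technique: light output (luminescence). Read-out basis: luminescence gain marking luciferase activators.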
NF-kB neuron act: activators of NF-kB expression in neurons, primary screen, cell-based, HTS; fold change at 12.5 µM; 1.6% of 190,000 active; human neuronal cells, NF-kB reporter expression; active compounds read high; in the data active = fold change above about 3.3
STAT1 act: STAT1 signaling activators, primary screen, cell-based, HTS, luciferase reporter; AID 932, 2007; 2.6% of 200,000 active; activation (% of control), % at 5.5 µM; NIH 3T3 STAT1-luciferase reporter, IFN-gamma, luminescence; 100% = IFN-gamma alone, no compound;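 active = activation above the screen-wide mean activation plus 3 SD, cut at about 130% in these data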;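 also: raw ratio to IFN-gamma control signal so 100% means no change and 0% no light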
* hit, by the source's call; i = inactive; / = no result given. An excerpt weighted towards active compounds, which were near 3.9% of everything screened.

SMILES	Rad51 HR inh	FLuc inhib CS	APP 5'UTR act	FLuc stim CS	NF-kB neuron act	STAT1 act
N/C(=N\OC(=O)/C=C/c1ccccc1)c1ccncc1	24.9	34.9	72.5	0.7	1.48	123.7
O=C(Nc1cccnc1)c1cccnc1	/	-1.7	6.3	1	0.93	97.3
Cc1ccc(Nc2nc(CSc3nnc(-c4ccccc4)n3C)cs2)cc1	-11.9	85.8*	37.1	0.1	2.91	102.5
COc1ccc(N2C(=O)c3ccccc3NC2(C)C)cc1	-20.6	-4.2	46.5	1	1.61	126.1
C#Cc1ccc([C@H]2C=C(C(=O)NCc3ccccc3)O[C@@H](OCc3ccc(CO)cc3)C2)cc1	7.9	/	/	/	/	/
Nc1cccc(CCc2nc3cc4ccccc4cc3[nH]2)c1	8.3	8.0	-17.4	0.9	4.21*	131.3*
CC1=CC(=C(C#N)c2nc3ccccc3s2)C=C(C)N1CC1CCCO1 (stereo not drawn)	-12.7	-4.3	6.7	1	0.99	127.6
O=C(Nc1nc2ccccc2[nH]1)c1cc2ccccc2o1	-13.7	74.7*	263.2*	0.3	5.45*	121.0
CSc1c(C#N)sc(=S)n1-c1ccc(C)cc1	/	-1.5	-5.9	1	/	110.1
CCNS(=O)(=O)c1ccc(CCC(N)=O)cc1	3.9	-7.2	28.9	1.1	1.4	101.1
CC(=O)NC(c1ccc(Cl)cc1)c1c(O)ccc2ccc(O)cc12 (stereo not drawn)	-12.2	-7.0	-18.5	1.1	0.67	130.5*
CCOC(=O)Cc1cc(=O)n2[nH]c(-c3ccc(C)cc3)cc2n1	-8.5	53.7*	5.7	0.5	0.99	103.2
C=CCNC(=S)N1CCN(c2ncc(C(F)(F)F)cc2Cl)CC1	17.6	/	/	/	/	/
O=C(Nc1ccc(F)cc1)c1cnc(-c2ccccc2)nc1-c1ccccc1	2.3	-2.0	4.0	1	1.08	132.9*
CC(=O)NS(=O)(=O)c1ccc2sc(C)nc2c1	15.9	/	/	/	/	/
Cc1ccccc1OCc1nc2ccccc2[nH]1	6.5	53.0*	131.4	0.5	4.25*	130.5*
COc1ccc(/C(C)=N/Nc2ccc(F)cc2F)c(O)c1	11.5	3.2	32.5	1	1.16	132.8*
O=C(COc1ccccc1[N+](=O)[O-])Nc1cc(C(=O)O)cc(C(=O)O)c1	3.1	-8.0	0.7	1.1	1.21	101.1
Cc1cc(=O)n2[nH]c(-c3ccc(F)cc3)nc2n1	-3.9	65.9*	-8.3	0.3	1.5	108.5
O=C(N/N=C/c1cccc([N+](=O)[O-])c1O)c1cccs1	3.0	67.3*	54.4	0.3	1.02	123.7
Cc1ccc(SCn2nnc3ccccc3c2=O)c(C)c1	-7.5	5.2	76.5	0.9	2.87	140.9*
COC(=O)c1ccc(NC(=O)CN(c2ccc(OC)cc2)S(C)(=O)=O)cc1	-3.0	-4.9	20.0	1	2.8	134.0*
Oc1c(/C=N/Nc2cccc3cccnc23)ccc2ccccc12	-10.7	6.1	86.9	0.9	1.76	97.8
Cc1ccc(-c2nc3nc4ccccc4nc3n2Cc2ccco2)cc1	-4.6	8.9	181.2*	0.9	2.65	124.0
Cc1cc(OCC(=O)N2CCOCC2)ccc1[N+](=O)[O-]	20.4	/	/	/	/	/
SMILES	Rad51 HR inh	FLuc inhib CS	APP 5'UTR act	FLuc stim CS	NF-kB neuron act	STAT1 act
COc1ccc(C(=O)Nn2c(SCc3cccc([N+](=O)[O-])c3)nc3ccccc3c2=O)cc1	2.6	13.9	94.2	0.9	0.86	143.6*
CN(C)S(=O)(=O)c1ccc(C(=O)Nc2nc3ccccc3[nH]2)cc1	4.3	23.6	101.2	0.8	1.19	143.3*
CCOC(=O)CCCSc1nc(-c2ccc3c(c2)OCO3)cc(C(F)(F)F)c1C#N	2.4	-5.9	19.2	1.1	1.23	101.2
O=C(CCNc1ccc(Cc2ccncc2)cc1)c1ccc([N+](=O)[O-])cc1	-9.9	-6.3	12.1	1.1	0.97	100.1
O=C(Nc1nc2ccccc2[nH]1)c1ccccc1[N+](=O)[O-]	-2.0	12.1	17.3	0.9	2.16	136.3*
COc1cc(OC)cc(C(=O)N=c2sc3ccccc3n2C)c1	27.1	18.2	146.0*	0.8	1.25	138.8*
